Results on 3 compounds are retold here after ChEMBL document CHEMBL5696442, “Discovery of type II inhibitors of TGFβ-activated kinase 1 (TAK1) and mitogen-activated protein kinase kinase kinase kinase 2 (MAP4K2)” (J Med Chem, 2015).

Broadly, the residual activity is the activity still measured, relative to the control. Low readings indicate little activity left, high ones much activity left. What is called inhibition is the change of the read-out against control, counted positive when it falls.

Molecules are shown by their SMILES. The source made the active and inactive calls. The rule behind the calls is not given here.

Assay [1] has as its target Serine/threonine-protein kinase DCLK3 (Homo sapiens) (UniProt Q9C098). Nature of the assay: Inhibition of DCAMKL3 (unknown origin) at 1 uM by Ambit Kinomescan binding assay relative to control; values are per cent of control.
The target of assay [2] is Ribosomal protein S6 kinase alpha-2 (Homo sapiens) (UniProt Q15349). Kind of assay: Inhibition of C-terminal RSK3 kinase domain 2 (unknown origin) at 1 uM by Ambit Kinomescan binding assay relative to control. A digest of the protocol: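 In vitro ATP-site competition binding assay against a panel of over 420 kinases (KinomeScan), with compound tested at 10 or 1 μM.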

Assay [3] addresses SRSF protein kinase 3 (Homo sapiens) (UniProt Q9UPE1). Kind of assay: Inhibition of SRPK3 (unknown origin) at 1 uM by Ambit Kinomescan binding assay relative to control.
Assay [4] has as its target TRAF2 and NCK-interacting protein kinase (Homo sapiens) (UniProt Q9UKE5). Nature of the assay: Inhibition of TNIK (unknown origin) at 10 uM by Ambit Kinomescan binding assay relative to control; values are per cent of control.
The target of assay [5] is Mitogen-activated protein kinase kinase kinase 4 (Homo sapiens) (UniProt Q9Y6R4). Nature of the assay: Inhibition of MAP3K4 (unknown origin) at 10 uM by Ambit Kinomescan binding assay.
Assay [6] has as its target Cyclin-dependent kinase 17 (Homo sapiens) (UniProt Q00537). Kind of assay: Inhibition of PCTAIRE2 Lys1 labeling site harbouring SKLTENLVALKEIR in human A-375 cells at 0.05 uM by KiNativ Profiling analysis relative to control. Type of assay: cell-based.
The target in assay [7] is T1, Serine/threonine-protein kinase ULK3 (Homo sapiens) (UniProt Q6PHR2).
T1 sequence (whole entry): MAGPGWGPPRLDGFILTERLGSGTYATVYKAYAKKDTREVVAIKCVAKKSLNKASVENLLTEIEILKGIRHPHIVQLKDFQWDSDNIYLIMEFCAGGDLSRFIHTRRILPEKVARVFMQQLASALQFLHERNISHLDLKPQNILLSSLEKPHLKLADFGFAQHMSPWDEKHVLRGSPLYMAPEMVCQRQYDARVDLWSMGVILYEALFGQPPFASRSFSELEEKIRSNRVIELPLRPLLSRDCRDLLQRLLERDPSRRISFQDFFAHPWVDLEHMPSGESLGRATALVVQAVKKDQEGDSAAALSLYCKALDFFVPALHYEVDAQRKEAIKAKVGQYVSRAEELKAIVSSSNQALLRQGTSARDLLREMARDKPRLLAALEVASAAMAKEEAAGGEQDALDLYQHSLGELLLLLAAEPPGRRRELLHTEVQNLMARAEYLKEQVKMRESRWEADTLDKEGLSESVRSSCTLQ
Nature of the assay: Inhibition of ULK3 K1 labeling site in human Huh-7 cells at 10 uM by KiNativ Profiling analysis relative to control. The class given is cell-based.

Assay [8] has as its target Tyrosine-protein kinase ABL1 (Homo sapiens, UniProt P00519). Kind of assay: Inhibition of ABL Lys1 labeling site in human A-375 cells at 0.05 uM by KiNativ Profiling analysis relative to control. The class given is cell-based.
Assay [9] has as its target TRAF2 and NCK-interacting protein kinase (Homo sapiens) (UniProt Q9UKE5). Nature of the assay: Inhibition of ZC2/TNIK K2 labeling site in human Huh-7 cells at 10 uM by KiNativ Profiling analysis relative to control. The class given is cell-based.
Assay [10] addresses Serine/threonine-protein kinase pim-1 (Homo sapiens) (UniProt P11309). Nature of the assay: Inhibition of PIM1 (unknown origin) at 10 uM by Ambit Kinomescan binding assay.
Assay [11] deals with Myosin light chain kinase family member 4 (Homo sapiens) (UniProt Q86YV6). Kind of assay: Inhibition of SgK085 (unknown origin) at 10 uM by Ambit Kinomescan binding assay.
In assay [12] the target is Serine/threonine-protein kinase ULK2 (Homo sapiens) (UniProt Q8IYT8). Kind of assay: Inhibition of ULK2 (unknown origin) at 10 uM by Ambit Kinomescan binding assay.
Assay [13] has as its target Cyclin-dependent kinase 13 (Homo sapiens) (UniProt Q14004). Nature of the assay: Inhibition of CHED K2 labeling site in human Huh-7 cells at 1 uM by KiNativ Profiling analysis relative to control. The class given is cell-based.
Assay [14] has as its target Microtubule-associated serine/threonine-protein kinase 3 (Homo sapiens) (UniProt O60307). Kind of assay: Inhibition of MAST3 Lys2 labeling site in human A-375 cells at 0.5 uM by KiNativ Profiling analysis relative to control. The class given is cell-based.
Assay [15] relates to Proto-oncogene tyrosine-protein kinase receptor Ret (Homo sapiens), P07949 [M918T]. Nature of the assay: Inhibition of RET M918T mutant (unknown origin) at 10 uM by Ambit Kinomescan binding assay relative to control; values are per cent of control.
Assay [16] addresses STE20-like serine/threonine-protein kinase (Homo sapiens) (UniProt Q9H2G2). Kind of assay: Inhibition of SLK Lys2 labeling site harbouring DLKAGNILFTLDGDIKLADFGVSAK in human Huh-7 cell lysate at 1 uM by KiNativ Profiling analysis relative to control. Type of assay: subcellular.
Assay [17] has as its target Phosphatidylinositol 4-kinase type 2-beta (Homo sapiens) (UniProt Q8TCG2). Kind of assay: Inhibition of PI4K2B ATP labeling site in human Huh-7 cells at 1 uM by KiNativ Profiling analysis relative to control. The class given is cell-based.
Assay [18] concerns the target Cyclin-dependent kinase 12 (Homo sapiens) (UniProt Q9NYV4). Nature of the assay: Inhibition of CRK7 Lys2 labeling site in human Huh-7 cells at 1 uM by KiNativ Profiling analysis relative to control. The class given is cell-based.
The target of assay [19] is DNA-PK/Ku70/Ku85 (Homo sapiens) (UniProt P78527+P12956+P13010). Nature of the assay: Inhibition of DNAPK ATP labeling site harbouring KGGSWIQEINVAEKNWYPR in human Huh-7 cells at 1 uM by KiNativ Profiling analysis relative to control. Type of assay: cell-based.

Sequence of TRAF2 and NCK-interacting protein kinase (Homo sapiens) (Q9UKE5 whole entry, looked up): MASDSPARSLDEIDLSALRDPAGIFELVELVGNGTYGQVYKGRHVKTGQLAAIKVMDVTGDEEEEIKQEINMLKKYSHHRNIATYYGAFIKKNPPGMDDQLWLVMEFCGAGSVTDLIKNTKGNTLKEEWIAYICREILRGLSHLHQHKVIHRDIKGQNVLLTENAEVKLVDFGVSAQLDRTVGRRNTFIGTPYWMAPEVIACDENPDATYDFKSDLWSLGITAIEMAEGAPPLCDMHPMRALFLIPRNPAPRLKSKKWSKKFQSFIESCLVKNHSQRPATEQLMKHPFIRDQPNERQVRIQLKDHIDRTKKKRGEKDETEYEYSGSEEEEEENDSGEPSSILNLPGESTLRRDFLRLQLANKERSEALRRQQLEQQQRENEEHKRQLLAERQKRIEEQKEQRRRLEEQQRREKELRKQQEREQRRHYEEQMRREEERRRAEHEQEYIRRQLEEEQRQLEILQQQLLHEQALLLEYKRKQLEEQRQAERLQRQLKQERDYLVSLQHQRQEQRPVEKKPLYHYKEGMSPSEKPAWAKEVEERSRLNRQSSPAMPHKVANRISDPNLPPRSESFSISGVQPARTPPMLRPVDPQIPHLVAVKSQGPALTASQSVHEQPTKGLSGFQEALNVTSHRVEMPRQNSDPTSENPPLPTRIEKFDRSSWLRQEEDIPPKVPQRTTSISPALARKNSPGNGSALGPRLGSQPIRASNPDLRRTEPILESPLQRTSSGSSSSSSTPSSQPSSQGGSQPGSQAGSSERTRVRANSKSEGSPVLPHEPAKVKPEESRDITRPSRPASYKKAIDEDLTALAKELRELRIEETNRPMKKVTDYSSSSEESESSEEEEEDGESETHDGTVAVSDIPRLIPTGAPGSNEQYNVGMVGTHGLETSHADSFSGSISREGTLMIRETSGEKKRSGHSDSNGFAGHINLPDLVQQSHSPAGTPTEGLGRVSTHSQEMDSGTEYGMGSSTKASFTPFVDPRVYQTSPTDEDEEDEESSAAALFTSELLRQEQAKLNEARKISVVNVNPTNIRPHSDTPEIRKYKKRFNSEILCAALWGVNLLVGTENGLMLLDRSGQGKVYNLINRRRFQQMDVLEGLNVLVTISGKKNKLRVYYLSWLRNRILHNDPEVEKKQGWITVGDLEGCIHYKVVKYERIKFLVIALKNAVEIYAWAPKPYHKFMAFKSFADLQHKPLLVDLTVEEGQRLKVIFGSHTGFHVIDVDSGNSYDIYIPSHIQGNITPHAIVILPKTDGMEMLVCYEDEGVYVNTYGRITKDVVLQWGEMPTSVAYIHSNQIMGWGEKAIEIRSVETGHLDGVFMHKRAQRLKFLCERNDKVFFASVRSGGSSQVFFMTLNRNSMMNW
Sequence of Cyclin-dependent kinase 12 (Homo sapiens) (Q9NYV4 whole entry, looked up): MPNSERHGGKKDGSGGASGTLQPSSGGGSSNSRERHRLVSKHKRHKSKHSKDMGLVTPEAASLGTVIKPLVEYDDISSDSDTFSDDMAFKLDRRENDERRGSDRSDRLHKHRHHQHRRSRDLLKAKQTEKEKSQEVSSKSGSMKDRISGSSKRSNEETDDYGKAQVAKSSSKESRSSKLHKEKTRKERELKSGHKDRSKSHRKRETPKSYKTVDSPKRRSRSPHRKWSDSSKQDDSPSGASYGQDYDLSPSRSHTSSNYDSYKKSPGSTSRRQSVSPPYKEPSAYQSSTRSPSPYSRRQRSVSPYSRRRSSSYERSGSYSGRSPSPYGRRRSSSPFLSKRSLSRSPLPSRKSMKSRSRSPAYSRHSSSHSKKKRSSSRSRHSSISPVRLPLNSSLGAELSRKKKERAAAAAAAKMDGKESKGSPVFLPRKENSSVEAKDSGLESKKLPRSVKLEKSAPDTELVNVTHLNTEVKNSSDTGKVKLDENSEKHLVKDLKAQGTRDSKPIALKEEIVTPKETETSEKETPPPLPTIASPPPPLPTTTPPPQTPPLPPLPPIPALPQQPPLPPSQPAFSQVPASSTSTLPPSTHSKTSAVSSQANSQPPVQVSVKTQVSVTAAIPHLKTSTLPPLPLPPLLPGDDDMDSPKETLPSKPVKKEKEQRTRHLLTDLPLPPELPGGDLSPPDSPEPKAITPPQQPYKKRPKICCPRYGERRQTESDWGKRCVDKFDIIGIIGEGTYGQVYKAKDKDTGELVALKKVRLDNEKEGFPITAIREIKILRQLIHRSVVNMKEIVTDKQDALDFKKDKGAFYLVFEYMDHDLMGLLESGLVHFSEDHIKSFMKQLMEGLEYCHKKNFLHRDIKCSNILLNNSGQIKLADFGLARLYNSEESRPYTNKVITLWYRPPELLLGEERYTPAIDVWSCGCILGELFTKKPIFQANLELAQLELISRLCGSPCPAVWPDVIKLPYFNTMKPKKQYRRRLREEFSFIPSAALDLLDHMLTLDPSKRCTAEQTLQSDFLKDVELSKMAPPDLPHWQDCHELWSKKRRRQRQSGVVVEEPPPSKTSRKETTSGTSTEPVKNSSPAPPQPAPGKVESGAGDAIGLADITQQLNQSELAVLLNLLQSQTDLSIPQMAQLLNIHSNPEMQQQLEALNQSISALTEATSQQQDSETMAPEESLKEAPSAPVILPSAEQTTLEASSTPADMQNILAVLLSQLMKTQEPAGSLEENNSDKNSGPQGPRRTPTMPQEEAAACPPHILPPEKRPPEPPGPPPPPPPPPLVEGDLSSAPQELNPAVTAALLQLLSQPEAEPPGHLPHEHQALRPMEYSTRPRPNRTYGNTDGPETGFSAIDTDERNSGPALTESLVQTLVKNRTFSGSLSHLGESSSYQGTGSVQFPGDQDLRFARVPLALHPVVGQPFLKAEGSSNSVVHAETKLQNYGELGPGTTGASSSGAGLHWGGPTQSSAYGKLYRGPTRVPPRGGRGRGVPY
Sequence of Cyclin-dependent kinase 13 (Homo sapiens) (Q14004 whole entry, looked up): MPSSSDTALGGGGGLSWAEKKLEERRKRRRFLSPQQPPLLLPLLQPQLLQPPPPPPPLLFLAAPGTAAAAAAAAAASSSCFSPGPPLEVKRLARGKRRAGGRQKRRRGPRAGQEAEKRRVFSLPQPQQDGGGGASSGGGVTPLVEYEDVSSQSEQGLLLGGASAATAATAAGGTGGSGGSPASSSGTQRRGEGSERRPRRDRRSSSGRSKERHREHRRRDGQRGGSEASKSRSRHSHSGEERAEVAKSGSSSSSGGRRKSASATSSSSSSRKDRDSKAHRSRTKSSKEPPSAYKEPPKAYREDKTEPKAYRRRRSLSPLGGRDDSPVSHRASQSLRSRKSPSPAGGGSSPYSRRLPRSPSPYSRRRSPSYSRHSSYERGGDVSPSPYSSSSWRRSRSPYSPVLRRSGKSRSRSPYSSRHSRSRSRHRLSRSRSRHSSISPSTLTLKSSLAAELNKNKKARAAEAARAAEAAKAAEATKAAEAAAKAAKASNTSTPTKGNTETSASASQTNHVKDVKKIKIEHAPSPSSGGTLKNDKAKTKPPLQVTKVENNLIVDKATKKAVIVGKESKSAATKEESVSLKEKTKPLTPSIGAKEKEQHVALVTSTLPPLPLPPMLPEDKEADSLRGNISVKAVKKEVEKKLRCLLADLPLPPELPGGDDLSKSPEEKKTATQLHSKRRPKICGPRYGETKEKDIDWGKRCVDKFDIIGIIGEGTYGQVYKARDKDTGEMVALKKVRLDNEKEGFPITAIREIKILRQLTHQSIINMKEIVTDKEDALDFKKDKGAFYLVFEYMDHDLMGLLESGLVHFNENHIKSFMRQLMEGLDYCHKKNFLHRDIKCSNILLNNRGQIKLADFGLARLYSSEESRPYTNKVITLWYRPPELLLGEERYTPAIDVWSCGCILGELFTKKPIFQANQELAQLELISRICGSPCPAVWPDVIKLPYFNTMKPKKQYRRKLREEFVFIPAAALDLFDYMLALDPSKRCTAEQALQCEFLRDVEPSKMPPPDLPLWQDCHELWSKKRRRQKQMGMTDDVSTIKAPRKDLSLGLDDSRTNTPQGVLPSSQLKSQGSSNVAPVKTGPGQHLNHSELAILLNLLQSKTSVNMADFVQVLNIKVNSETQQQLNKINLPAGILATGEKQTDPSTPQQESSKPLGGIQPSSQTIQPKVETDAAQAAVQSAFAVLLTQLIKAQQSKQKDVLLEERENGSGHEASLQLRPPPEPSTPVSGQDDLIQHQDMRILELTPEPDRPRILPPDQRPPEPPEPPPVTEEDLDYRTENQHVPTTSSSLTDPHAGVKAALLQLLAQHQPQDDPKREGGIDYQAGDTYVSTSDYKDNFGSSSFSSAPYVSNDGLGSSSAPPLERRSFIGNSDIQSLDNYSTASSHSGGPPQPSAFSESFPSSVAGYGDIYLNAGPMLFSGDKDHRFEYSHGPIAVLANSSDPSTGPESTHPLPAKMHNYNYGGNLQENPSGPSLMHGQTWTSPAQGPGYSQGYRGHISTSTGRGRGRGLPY
Sequence of Ribosomal protein S6 kinase alpha-2 (Homo sapiens) (Q15349 whole entry, the tested form may be a part): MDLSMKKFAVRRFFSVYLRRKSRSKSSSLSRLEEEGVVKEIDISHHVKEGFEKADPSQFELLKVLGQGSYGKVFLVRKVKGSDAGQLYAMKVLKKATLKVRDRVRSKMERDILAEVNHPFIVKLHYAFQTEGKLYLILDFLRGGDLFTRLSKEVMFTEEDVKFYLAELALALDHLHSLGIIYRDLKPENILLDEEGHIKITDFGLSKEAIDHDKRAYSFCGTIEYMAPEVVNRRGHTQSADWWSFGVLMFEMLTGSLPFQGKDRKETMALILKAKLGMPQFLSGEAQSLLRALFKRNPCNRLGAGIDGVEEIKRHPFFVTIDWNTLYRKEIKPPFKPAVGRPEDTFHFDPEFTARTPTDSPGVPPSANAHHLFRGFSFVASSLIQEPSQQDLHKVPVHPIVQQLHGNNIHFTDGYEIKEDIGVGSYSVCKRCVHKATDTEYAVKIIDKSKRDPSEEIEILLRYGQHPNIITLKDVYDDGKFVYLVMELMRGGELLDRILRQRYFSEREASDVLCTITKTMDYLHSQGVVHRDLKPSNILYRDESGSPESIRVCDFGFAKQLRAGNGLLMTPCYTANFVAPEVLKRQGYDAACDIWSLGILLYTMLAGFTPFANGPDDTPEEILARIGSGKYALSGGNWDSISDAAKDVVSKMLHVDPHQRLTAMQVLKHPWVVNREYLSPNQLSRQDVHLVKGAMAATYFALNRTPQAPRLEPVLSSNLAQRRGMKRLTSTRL

In assay [1], `CCN1CCN(Cc2ccc(NC(=O)c3ccc(C)c(/C=C/c4cnc5[nH]ccc5c4OC)c3)cc2C(F)(F)F)CC1` came in with a residual activity of 100%. For the same compound, the values for the inhibition in assay [2] and in [3] were 67% and 37%, respectively.
Turning to `CCN1CCN(Cc2ccc(NC(=O)c3ccc(C)c(Oc4ccnc5[nH]ccc45)c3)cc2C(F)(F)F)CC1`, the figures for the residual activity in [4] and in assay [15] were 8.2% and 0%, respectively. The inhibition result in [5], in assay [10], in [11], in [12] and in assay [13] was “inactive” each time. Moreover, the inhibition in [6] amounted to 2.5%; in assay [7], 48%; in assay [8], 84.8%; in assay [9], 72.6%; in [14], 2.5%.
As for `CNc1cc(Oc2cc(C(=O)Nc3cc(N4CCN(C)CC4)cc(C(F)(F)F)c3)ccc2C)ncn1`, the inhibition in assay [16] stood at 30.2%; in [17], 16%; in assay [18], 40.3%; in assay [19], 68.1%.
